Laboratory results reported in ChEMBL document CHEMBL1136980, “Synthesis of novel 3-(1-(1-substituted piperidin-4-yl)-1H-1,2,3-triazol-4-yl)-1,2,4-oxadiazol-5(4H)-one as antifungal agents” (2009).
In brackets after ≈: the same amount, converted by molar mass. Activity calls are given as the source filed them. The rule behind the calls is not given here.

Assays:
Fusarium oxysporum = experiment: Antifungal activity against Fusarium oxysporum NCIM 1332 by agar plate assay; assay type: functional
In short: (§1)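 In vitro MIC determined by standard agar plate method (cup plate format). Compounds were tested in dimethyl sulfoxide, with DMSO alone as solvent control. Miconazole and fluconazole served as reference standards.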

Aspergillus flavus [1] = experiment: Antifungal activity against Aspergillus flavus NCIM 539 by agar plate assay; assay type: functional; in short: as §1
Aspergillus niger [2] = experiment: Antifungal activity against Aspergillus niger NCIM 1196 by agar plate assay; assay type: functional; in short: as §1
Candida albicans [3] = experiment: Antifungal activity against Candida albicans NCIM 3471 at 200 ug/mL by agar plate assay; assay type: functional, organism-based
Cryptococcus neoformans [4] = experiment: Antifungal activity against Cryptococcus neoformans NCIM 576 at 200 ug/mL by agar plate assay; assay type: functional, organism-based
Candida albicans [5] = experiment: Antifungal activity against Candida albicans NCIM 3471 by agar plate assay; assay type: functional; in short: as §1
Cryptococcus neoformans [6] = experiment: Antifungal activity against Cryptococcus neoformans NCIM 576 by agar plate assay; assay type: functional; in short: as §1
Aspergillus flavus [7] = experiment: Antifungal activity against Aspergillus flavus NCIM 539 at 200 ug/mL by agar plate assay; assay type: functional, organism-based
Aspergillus niger [8] = experiment: Antifungal activity against Aspergillus niger NCIM 1196 at 200 ug/mL by agar plate assay; assay type: functional, organism-based

Compound	MIC (Fusarium oxysporum) [µg/mL]	MIC (Aspergillus flavus [1]) [µg/mL]	MIC (Aspergillus niger [2]) [µg/mL]	Activity (Candida albicans [3])	Activity (Cryptococcus neoformans [4])	MIC (Candida albicans [5]) [µg/mL]	MIC (Cryptococcus neoformans [6]) [µg/mL]	Activity (Aspergillus flavus [7])	Activity (Aspergillus niger [8])
CC(C)(C)OC(=O)N1CCC(n2cc(C#N)nn2)CC1	90 (≈ 325 µM)	55 (≈ 198 µM)	50 (≈ 180 µM)	inactive	inactive	–	–	–	–
CCC(=O)N1CCC(n2cc(-c3noc(=O)[nH]3)nn2)CC1	90 (≈ 308 µM)	42 (≈ 144 µM)	42 (≈ 144 µM)	–	–	85 (≈ 291 µM)	85 (≈ 291 µM)	–	–
CC(=O)N1CCC(n2cc(-c3noc(=O)[nH]3)nn2)CC1	61 (≈ 219 µM)	31 (≈ 111 µM)	31 (≈ 111 µM)	–	–	60 (≈ 216 µM)	65 (≈ 234 µM)	–	–
CC(C)(C)OC(=O)N1CCC(n2cc(/C(N)=N/O)nn2)CC1	35 (≈ 113 µM)	20 (≈ 64.4 µM)	20 (≈ 64.4 µM)	–	–	35 (≈ 113 µM)	40 (≈ 129 µM)	–	–
CC(C)(C)OC(=O)N1CCC(n2cc(C(N)=O)nn2)CC1	55 (≈ 186 µM)	27 (≈ 91.4 µM)	25 (≈ 84.6 µM)	–	–	50 (≈ 169 µM)	45 (≈ 152 µM)	–	–
CCOC(=O)c1cn(C2CCN(C(=O)OC(C)(C)C)CC2)nn1	44 (≈ 136 µM)	22 (≈ 67.8 µM)	19 (≈ 58.6 µM)	–	–	40 (≈ 123 µM)	35 (≈ 108 µM)	–	–
OC(Cn1cncn1)(Cn1cncn1)c1ccc(F)cc1F [FLUCONAZOLE]	5 (≈ 16.3 µM)	5 (≈ 16.3 µM)	10 (≈ 32.7 µM)	–	–	5 (≈ 16.3 µM)	5 (≈ 16.3 µM)	–	–
Clc1ccc(COC(Cn2ccnc2)c2ccc(Cl)cc2Cl)c(Cl)c1 (stereo not given) [MICONAZOLE]	25 (≈ 60.1 µM)	12.5 (≈ 30 µM)	12.5 (≈ 30 µM)	–	–	25 (≈ 60.1 µM)	25 (≈ 60.1 µM)	–	–
O=c1[nH]c(-c2cn(C3CCNCC3)nn2)no1	25 (≈ 106 µM)	15 (≈ 63.5 µM)	15 (≈ 63.5 µM)	–	inactive	27.5 (≈ 116 µM)	–	–	–
Cc1ccc(S(=O)(=O)N2CCC(n3cc(-c4noc(=O)[nH]4)nn3)CC2)cc1	33 (≈ 84.5 µM)	25 (≈ 64 µM)	20 (≈ 51.2 µM)	–	–	30 (≈ 76.8 µM)	40 (≈ 102 µM)	–	–
O=C(c1ccc(Cl)cc1)N1CCC(n2cc(-c3noc(=O)[nH]3)nn2)CC1	55 (≈ 147 µM)	20 (≈ 53.4 µM)	25 (≈ 66.7 µM)	–	–	40 (≈ 107 µM)	40 (≈ 107 µM)	–	–
CC(C)(C)OC(=O)N1CCC(n2cc(-c3noc(=O)[nH]3)nn2)CC1	25 (≈ 74.3 µM)	15 (≈ 44.6 µM)	20 (≈ 59.5 µM)	–	inactive	30 (≈ 89.2 µM)	–	–	–
CCCC(=O)N1CCC(n2cc(-c3noc(=O)[nH]3)nn2)CC1	95 (≈ 310 µM)	–	–	–	–	90 (≈ 294 µM)	85 (≈ 277 µM)	inactive	inactive
CCN1CCC(n2cc(-c3noc(=O)[nH]3)nn2)CC1	39 (≈ 148 µM)	19 (≈ 71.9 µM)	19 (≈ 71.9 µM)	–	–	37 (≈ 140 µM)	39 (≈ 148 µM)	–	–
CN1CCC(n2cc(-c3noc(=O)[nH]3)nn2)CC1	25 (≈ 99.9 µM)	10 (≈ 40 µM)	12.5 (≈ 49.9 µM)	–	–	20 (≈ 79.9 µM)	60 (≈ 240 µM)	–	–
CS(=O)(=O)N1CCC(n2cc(-c3noc(=O)[nH]3)nn2)CC1	25 (≈ 79.5 µM)	15 (≈ 47.7 µM)	10 (≈ 31.8 µM)	–	–	20 (≈ 63.6 µM)	27.5 (≈ 87.5 µM)	–	–
O=C(c1ccccc1)N1CCC(n2cc(-c3noc(=O)[nH]3)nn2)CC1	88 (≈ 259 µM)	42 (≈ 123 µM)	42 (≈ 123 µM)	–	–	85 (≈ 250 µM)	85 (≈ 250 µM)	–	–
